Source: PubChem BioAssay (Johns Hopkins Ion Channel Center)
TRPC4 agonist = activators of mouse TRPC4 channel; HEK293 TRPC4beta/mu-opioid, Fluo4 calcium fluorescence; active compounds read high; B-score at 10 µM; actives 0.49% (n = 310,000); AID 2237; Q9QUQ5;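 active = B-score above 5 SD of library B-scores, and initial fluorescence ratio not above library mean plus 5 SD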;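 also: positive B-score marks a calcium rise read as TRPC4 activation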
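system = HEK293 cells stably co-expressing mouse TRPC4beta and mu-opioid receptor | schedule = Fluo4 dye loading 45 min at room temperature, 110 s recording | measure = B-scored integrated calcium fluorescence ratio | signal = Fluo4 calcium-sensitive dye fluorescence, kinetic, 1 Hz baseline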
TRPC6 act = activators of mouse TRPC6 channel; HEK293-TRPC6 membrane potential dye fluorescence; active compounds read high; B-score at 10 µM; actives 0.13% (n = 310,000); AID 2550; Q61143;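 active = B-score of the integrated fluorescence ratio above library mean plus 3 SD, and starting fluorescence ratio within library mean plus 5 SD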;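 also: higher score means more depolarization so channel activation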
TRPC4 PAM = allosteric potentiators of mouse TRPC4 channel. actives 0.42% (n = 310,000). AID 2227. Q9QUQ5. B-score at 10 µM. HEK293 TRPC4beta/mu-opioid, DAMGO EC20, Fluo-4 Ca2+ flux; active compounds read high;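 active = B-score of calcium response area above 5 SD of library B-scores, with initial fluorescence ratio within 5 SD of library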
TRPC4 block = TRPC4 (mouse) channel inhibition; B-score at 10 µM; HEK293 TRPC4beta/mu-opioid, DAMGO-evoked Fluo4 calcium flux; active compounds read low; actives 0.39% (n = 300,000); AID 2247;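 active = B-score over 3 SD under the library average, no early fluorescence shift, positive overall ratio signal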
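System: stable TRPC4beta/mu-opioid receptor HEK293 cells; Dosing: single-point compound dosing; Measured by: Fluo4 Ca2+ flux fluorescence; Read-out basis: per-well B score of integrated baseline-normalized Fluo4 ratio.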
TRPC6 inh = inhibitors of mouse TRPC6 channel; HEK293-TRPC6, membrane potential dye, ACh-evoked depolarization; active compounds read low; B-score at 10 µM; actives 1.1% (n = 310,000);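 active = B-score under library mean minus 3 SD, initial fluorescence not abnormally high, positive integrated signal ratio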;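 also: B-score derived from integrated fluorescence ratio over the kinetic read; more negative B-score means stronger inhibition of depolarization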
TRPC4 sel inh 2 = second selectivity test of TRPC6 inhibitors: effect on mouse TRPC4 | shares compounds with TRPC6 inh | HEK293 TRPC4/MOR, membrane potential dye fluorescence; channel activated by saturating DAMGO dose | inhibition, % at 10 µM | actives 42% (n = 920);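 active = compounds whose fluorescence signal differed from control wells by over 3 SD, either direction, in both duplicate plates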
TRPC4 spec = mouse TRPC4 off-target activity of TRPC6 inhibitors; actives 61% (n = 920); HEK293 TRPC4/mu-opioid, membrane potential fluorescence; activity change, negative = inhibition, % at 10 µM; shares compounds with TRPC6 inh; AID 2777;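 active = rise or fall in signal beyond 3 SD of buffer-only wells in both replicate plates, either sign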;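 also: integrated kinetic ratio of fluorescence range over baseline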
HEK293 MPD ctr 2-1 = second counter-screen for TRPC6 inhibitors: parental HEK293 cells; parental HEK293 membrane potential dye fluorescence; maximal acetylcholine challenge after compound addition; shares compounds with TRPC6 inh; signal change vs control, % at 10 µM; actives 31% (n = 920);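 active = membrane potential signal moving either way by over 3 SD of the maximum-effect control, in both duplicate plates, meaning non-specific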
HEK293 MPD ctr-1 = checks TRPC6 inhibitor effects in parental HEK293 cells. shares compounds with TRPC6 inh. parental HEK293 membrane potential dye fluorescence. membrane potential signal change, % at 10 µM. actives 60% (n = 920). AID 2780;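 active = membrane potential signal shifting up or down by more than 3 SD of buffer-only wells, on both duplicate plates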
HEK293 MPD ctr-2 = checks TRPC6 modulator effects in parental HEK293 cells | shares compounds with TRPC6 inh | membrane potential dye fluorescence | membrane potential signal change, % at 10 µM | actives 51% (n = 2,400) | AID 488924;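 active = membrane potential signal moves up or down beyond 5 SD from buffer-only wells, on both duplicate plates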
HEK293 MPD ctr 2-2 = second check of TRPC6 modulator effects in parental HEK293 cells; inhibition, % at 10 µM; shares compounds with TRPC6 inh; membrane potential dye fluorescence; after compound, maximal acetylcholine stimulation; actives 14% (n = 2,400);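 active = membrane potential signal drops by more than 5 SD from the mean control signal, in both duplicate plates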
TRPC4/MOR mod = selectivity of TRPC6 modulators against mouse TRPC4; shares compounds with TRPC6 inh; HEK293 TRPC4/mu-opioid, membrane potential fluorescence; percent change from control (negative = decrease, positive = increase), % at 10 µM; actives 69% (n = 2,400); AID 488927;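 active = membrane potential signal moved up or down beyond 5 SD of buffer control wells, in both duplicate plates, actives on both sides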
TRPC4/MOR inh 2 = mouse TRPC4 off-target activity of TRPC6 modulators, second screen. inhibition, % at 10 µM. shares compounds with TRPC6 inh. HEK293 TRPC4/mu-opioid, membrane potential dye fluorescence; stimulated with maximal-effect DAMGO. actives 55% (n = 2,400). AID 488928;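 active = drop in membrane potential signal beyond 5 SD of the control wells in both duplicate plates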;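 also: TRPC4 counter screen for TRPC6 hits run under conditions tuned for TRPC6 not TRPC4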
TRPC6 block conf = confirmation of mouse TRPC6 inhibitors; AID 488960; shares compounds with TRPC6 inh; inhibition, % at 10 µM; HEK293-TRPC6, membrane potential dye, ACh-evoked depolarization; actives 43% (n = 3,300);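 active = fluorescence ratio falls more than 5 SD below the full-stimulation control mean, in both duplicate runs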;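 also: integrated fluorescence ratio of peak minus minimum over baseline after agonist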
TRPC6 act confirm = mouse TRPC6 activator confirmation; shares compounds with TRPC6 inh; actives 11% (n = 2,800); HEK293-TRPC6 membrane potential dye fluorescence, FDSS; activation, % at 10 µM;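 active = ratio signal rise beyond 5 SD above unstimulated control wells' mean, seen in both duplicate runs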
Numbers stand for hits. Rows were chosen to be rich in hits. Some 2.3% of all compounds tested hit in one or more screens of this group.

For CCOC(=O)c1c(NC(=O)COC(=O)c2ccc(O)cc2)sc(C(=O)N(C)C)c1C the results were TRPC4 agonist inactive, TRPC6 act inactive, TRPC4 PAM inactive, TRPC4 block inactive and TRPC6 inh inactive.
CCN(CC)CCCN(C(=O)c1ccccc1F)c1nc(-c2ccc(OC)cc2)cs1 was read as TRPC4 agonist inactive, TRPC6 act inactive, TRPC4 PAM inactive, TRPC4 block inactive, TRPC6 inh -7.12, TRPC4 sel inh 2 47.0%, TRPC4 spec inactive, HEK293 MPD ctr 2-1 inactive, HEK293 MPD ctr-1 -0.1%, TRPC6 block conf 51.2% and TRPC6 act confirm inactive.
CCOC(=O)c1cn(CC2CC2)c2cc(F)c(F)cc2c1=O was read as TRPC4 agonist inactive, TRPC6 act inactive, TRPC4 PAM inactive, TRPC4 block inactive, TRPC6 inh -5.4, HEK293 MPD ctr-2 -276%, HEK293 MPD ctr 2-2 inactive, TRPC4/MOR mod -48%, TRPC4/MOR inh 2 59%, TRPC6 block conf 53% and TRPC6 act confirm inactive.
Cc1cc(-c2nc3ncccc3o2)ccc1NC(=S)NC(=O)c1ccco1 was read as TRPC4 agonist inactive, TRPC6 act inactive, TRPC4 PAM inactive, TRPC4 block inactive and TRPC6 inh inactive.
For Cc1sc2c(c1C)C(=O)NC(c1ccccc1F)N2 (stereo not drawn) the results were TRPC4 agonist inactive, TRPC6 act inactive, TRPC4 PAM inactive, TRPC4 block inactive and TRPC6 inh inactive.
For CCCn1c(=N)n(CC(=O)c2ccc([N+](=O)[O-])cc2)c2ccccc21 the results were TRPC4 agonist inactive, TRPC6 act inactive, TRPC4 PAM inactive, TRPC4 block inactive and TRPC6 inh inactive.
Screening CN(C(=O)COC(=O)CSc1cc(Cl)ccc1Cl)c1c(N)n(Cc2ccccc2)c(=O)[nH]c1=O returned TRPC4 agonist inactive, TRPC6 act inactive, TRPC4 PAM inactive, TRPC4 block inactive and TRPC6 inh inactive.
Screening COc1ccc(C(=O)Nc2c(-c3ccccc3)nc3ccccn23)c(OC)c1 returned TRPC4 agonist inactive, TRPC6 act 20, TRPC4 PAM inactive, TRPC4 block inactive, TRPC6 inh inactive, HEK293 MPD ctr-2 inactive, HEK293 MPD ctr 2-2 inactive, TRPC4/MOR mod 12%, TRPC4/MOR inh 2 28%, TRPC6 block conf inactive and TRPC6 act confirm inactive.
Screening CCOC(=O)c1cnc2ccc(Br)cc2c1NCCCN1CCOCC1 returned TRPC4 agonist inactive, TRPC6 act inactive, TRPC4 PAM inactive, TRPC4 block inactive and TRPC6 inh inactive.
